Measured values reported in PMC7165017 (Inorganic chemistry, 2019).
Where two headings read alike, the source gives them in different places.

What was measured:
Hep G2 cells = assay: MTT cell viability assay, Hep G2; assay type: cell-based, human; details: read-out: IC50 ± SD, Hep G2, 48 h, normoxia (∼15% O2)
Summary of the method: (§1)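 Media: Hep G2 in MEM, MIA PaCa-2 in DMEM, MDA-MB-231 in DMEM/F-12, each with 10% FBS and antibiotics. Cells were seeded at 6 × 10^3 per well and kept 48 h at 37 °C, 5% CO2. Medium was renewed, then compound was added (DMSO ≤0.2%, vehicle-matched) for 48 h in triplicate wells. MTT (1 mg mL−1) ran 3 h; formazan was dissolved in DMSO and read at 595 nm versus untreated wells. IC50 came from a four-parameter variable-slope fit, ≥3 independent experiments. Hypoxic MDA-MB-231 cells were kept at 1.5% O2 for ≥2 passages beforehand.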

MIA PaCa-2 cells = assay: MTT cell viability assay, MIA PaCa-2; assay type: cell-based, human; details: read-out: IC50 ± SD, MIA PaCa-2, 48 h, normoxia (∼15% O2)
Summary of the method: as §1

[1] = test system: microtubule network in MDA-MB-231 cells; assay: Immunofluorescence study of microtubule network disruption; assay type: cell-based, human; details: 12 h; cisplatin 50 μM, colchicine 100 nM (controls)
Summary of the method: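 5 × 10^4 MDA-MB-231 cells were grown on glass coverslips for 48 h, then treated 12 h (vehicle 0.1% DMSO). Fixation used 4% paraformaldehyde for 10 min and 100 mM glycine quench, followed by 3% BSA/PBST block for 20 min. Rabbit monoclonal anti-α-tubulin (1:400, 2 h) was followed by AlexaFluor 488 anti-rabbit (1:1000, 2 h, dark) and DAPI mount. Confocal imaging used a 63× objective. Microtubule-network perimeter was averaged over ≥10 treated versus ≥10 untreated cells and expressed as relative perimeter.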

MDA-MB-231 cells = assay: MTT cell viability assay, MDA-MB-231; assay type: cell-based, human
Summary of the method: as §1

[2] = Solution stability study by 1H NMR; assay type: physicochemical; details: DMSO-d6/phosphate buffer 3:7 (v/v), within 12 h
Summary of the method: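 Complexes were monitored by 1H NMR in DMSO-d6 or DMF-d7 mixed 1:9 (v/v) with degassed 20 mM phosphate buffer (pD 7.4, 4 mM NaCl). Spectra were taken at 25 °C at time points up to 24 h. Free ligands were monitored in DMSO-d6/phosphate buffer 3:7 (v/v).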

hydrolysis of ligand into amine and aldehyde [2] [%]	Structure (SMILES)	disruption of the microtubule network [1]	other results
–	[NH2][Pt]([NH2])([Cl])[Cl] [CDDP, cisplatin, reference compound]	did not observe any disruption of the microtubule formation	IC50 (Hep G2 cells): 14.3 ± 0.8 µM; IC50 (MIA PaCa-2 cells): 31.8 ± 4.8 µM; IC50 (MDA-MB-231 cells; read-out: IC50 ± SD, MDA-MB-231 (hypo), 48 h, hypoxia (1.5% O2)): 37.8 ± 2.3 µM; IC50 (MDA-MB-231 cells; read-out: IC50 ± SD, MDA-MB-231, 48 h, normoxia (∼15% O2)): 37.2 ± 2.5 µM
~80	COc1cc(N=Cc2ccccc2O)cc(OC)c1OC [Complex L1, 2-{[(3,4,5-Trimethoxyphenyl)imino]-methyl}phenol]	–	–
~80	COc1cccc(C=Nc2cc(OC)c(OC)c(OC)c2)c1O [Complex L3, 2-Methoxy-6-{[(3,4,5-trimethoxyphenyl)imino]-methyl}phenol]	–	–
–	COc1cc2c(c(OC)c1OC)-c1ccc(OC)c(=O)cc1[C@@H](NC(C)=O)CC2 [colchicine, reference compound]	exhibited microtubule network damage	–
